Assay results: ChEMBL document CHEMBL1135694, “Optimization of alkylidene hydrazide based human glucagon receptor antagonists. Discovery of the highly potent and orally available 3-cyano-4-hydroxybenzoic acid [1-(2,3,5,6-tetramethylbenzyl)-1H-indol-4-ylmethylene]hydrazide” (J Med Chem, 2002)

Columns and labels:
Glucagon receptor = Glucagon receptor (Homo sapiens, UniProt P47871); experiment: In vitro binding affinity for recombinant human glucagon receptor (hGGR) in BHK cells; assay type: cell-based
Sequence of Glucagon receptor (P47871 whole entry): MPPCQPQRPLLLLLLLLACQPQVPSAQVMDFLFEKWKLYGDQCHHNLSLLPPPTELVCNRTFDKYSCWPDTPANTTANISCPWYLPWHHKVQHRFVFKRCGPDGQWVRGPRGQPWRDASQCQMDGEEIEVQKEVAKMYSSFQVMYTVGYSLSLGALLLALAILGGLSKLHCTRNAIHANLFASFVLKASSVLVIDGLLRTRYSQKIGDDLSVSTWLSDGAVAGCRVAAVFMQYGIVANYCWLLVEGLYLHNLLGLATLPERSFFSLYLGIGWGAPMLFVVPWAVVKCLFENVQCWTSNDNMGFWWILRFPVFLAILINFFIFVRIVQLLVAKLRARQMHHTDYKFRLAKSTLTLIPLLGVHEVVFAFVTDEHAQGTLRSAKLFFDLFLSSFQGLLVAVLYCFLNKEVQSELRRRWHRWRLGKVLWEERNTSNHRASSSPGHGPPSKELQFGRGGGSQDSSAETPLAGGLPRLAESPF
How it was run: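 Membranes (4 µg) from BHK cells expressing the cloned human glucagon receptor. Compounds were diluted in DMSO, and a glucagon standard curve was run. IC50 given as mean ± SD, n = 3.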

[1] = Turnover in rat liver microsomes; assay type: ADME, Microsome
How it was run: (§1)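 Rat liver microsomes (0.331 mg/mL protein) with 10 µM compound, 1 mM UDP-GA and 1 mM NADPH in KH2PO4 buffer, pH 7.4, at 37 °C. Sampled at 0-30 min (n = 3), stopped with MeCN. Rate was taken from parent disappearance by LC-MS.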

Rattus norvegicus = species: Rattus norvegicus; experiment: In vitro metabolic turnover in rat liver microsomes was determined; assay type: functional; details: Microsome; how it was run: as §1

Row | Structure (SMILES) | IC50 (Glucagon receptor) [µM] | Metabolism [1] [pmol/min/mg] | Metabolism (pM min-1 mg-1) (Rattus norvegicus)
1 | O=C(N/N=C/c1cccc2c(CO)cccc12)c1ccc(O)c(Cl)c1 | 0.2 | 225 | 
2 | COc1cc(OCCN2CCc3ccccc3C2)ccc1/C=N/NC(=O)c1ccc(O)c(Cl)c1 | 0.12 | 322 | 
3 | CCN(CC)C(=O)c1ccc(/C=N/NC(=O)c2ccc(O)c(Cl)c2)c2ccccc12 | 0.0354 | 124 | 
4 | O=C(N/N=C/c1ccc(CC(=O)N2CCN(Cc3ccccc3)CC2)c2ccccc12)c1ccc(O)c(Cl)c1 | 0.0092 | 359 | 
5 | COc1cc(NC(=O)Cc2ccc(Cl)cc2)ccc1/C=N/NC(=O)c1ccc(O)c(C#N)c1 | 0.0287 |  | 
6 | O=C(COc1ccc(/C=N/NC(=O)c2ccc(O)c(Cl)c2)c2ccccc12)NC1CCN(Cc2ccccc2)C1 (centres undefined) | 0.0893 | 187 | 
7 | COc1cc(/C=N/NC(=O)c2ccc(O)c(Cl)c2)ccc1NC(=O)COc1ccc(OC(F)(F)F)cc1 | 0.073 | 136 | 
8 | O=C(N/N=C/c1ccc(OCC(=O)N2CC=C(c3ccc(Br)cc3)CC2)c2ccccc12)c1ccc(O)c(Cl)c1 | 0.0066 | 44 | 
9 | CCN(CC)C(=O)Cc1ccc(/C=N/NC(=O)c2ccc(O)c(C#N)c2)c2ccccc12 | 0.0165 | 130 | 
10 | O=C(N/N=C/c1cn(Cc2ccc(OC(F)F)cc2)c2ccccc12)c1ccc(O)c(Cl)c1 | 0.305 |  | 
11 | CCN(CC)C(=O)Cn1ccc2c(/C=N/NC(=O)c3ccc(O)c(Cl)c3)cccc21 | 2.54 | 165 | 
12 | COc1cc(NC(=O)CSc2ccc(OC(F)(F)F)cc2)ccc1/C=N/NC(=O)c1ccc(O)c(Cl)c1 | 0.0145 | 23 | 
13 | O=C(N/N=C/c1ccc(CS(=O)(=O)C2CCCC2)c2ccccc12)c1ccc(O)c(Cl)c1 | 0.221 |  | 
14 | O=C(N/N=C/c1ccc(CO)c2ccccc12)c1ccc(O)c(Cl)c1 | 0.0411 | 75 | 
15 | CCN(CC)C(=O)Cc1ccc(/C=N/NC(=O)c2ccc(O)c(Cl)c2)c2ccccc12 | 0.0226 | 323 | 
16 | CN(C)CCN(Cc1ccccc1)C(=O)Cc1ccc(/C=N/NC(=O)c2ccc(O)c(Cl)c2)c2ccccc12 | 0.0062 |  | 
17 | O=C(N/N=C/c1ccc(C(=O)N2CCN(Cc3ccc(Cl)cc3)CC2)c2ccccc12)c1ccc(O)c(Cl)c1 | 0.0113 | 77 | 
18 | O=C(COc1ccc(/C=N/NC(=O)c2ccc(O)c(Cl)c2)c2ccccc12)Nc1ccc(Cl)cc1 | 0.0517 |  | 
19 | N#Cc1cc(C(=O)N/N=C/c2ccc(C(=O)N3CCN(Cc4ccc(Cl)cc4)CC3)c3ccccc23)ccc1O | 0.0049 | 53 | 
20 | CC(C)CS(=O)(=O)c1ccc(/C=N/NC(=O)c2ccc(O)c(Cl)c2)c2ccccc12 | 0.181 | 110 | 
21 | CN(C)CCN(Cc1ccccc1)C(=O)Cc1ccc(/C=N/NC(=O)c2ccc(O)c(C#N)c2)c2ccccc12 | 0.0104 | 240 | 
22 | O=C(N/N=C/c1ccc(CO)c2ccccc12)c1ccc(O)c(F)c1 | 0.0294 | 89 | 
23 | CC(C)c1ccc(Cn2ccc3c(/C=N/NC(=O)c4ccc(O)c(Cl)c4)cccc32)cc1 | 0.023 | 48 | 
24 | NC(=O)[C@H](Cc1ccccc1)NCc1ccc(/C=N/NC(=O)c2ccc(O)c(Cl)c2)c2ccccc12 | 0.0618 | 178 | 

Row | Structure (SMILES) | IC50 (Glucagon receptor) [µM] | Metabolism [1] [pmol/min/mg] | Metabolism (pM min-1 mg-1) (Rattus norvegicus)
25 | N#Cc1cc(C(=O)N/N=C/c2ccc(OCC(=O)N3CC=C(c4ccc(Br)cc4)CC3)c3ccccc23)ccc1O | 0.0061 | 50 | 
26 | O=C(N/N=C/c1cccc2c1ccn2Cc1ccc(Cl)c(Cl)c1)c1ccc(O)c(Cl)c1 | 0.0275 | 190 | 
27 | COc1cc(NC(=O)CCc2ccc(C(F)(F)F)cc2)ccc1/C=N/NC(=O)c1ccc(O)c(Cl)c1.O | 0.0212 | 107 | 
28 | O=C(N/N=C/c1ccc(OCCNCc2ccc(Cl)c(Cl)c2)c2ccccc12)c1ccc(O)c(Cl)c1 | 0.0147 |  | 
29 | CC1CCCCN1C(=O)Cc1ccc(/C=N/NC(=O)c2ccc(O)c(Cl)c2)c2ccccc12 (centres undefined) | 0.0083 | 267 | 
30 | O=C(N/N=C/c1ccc(CS(=O)(=O)Cc2ccc(OC(F)(F)F)cc2)c2ccccc12)c1ccc(O)c(Cl)c1 | 0.0068 | 14 | 
31 | CC1CCCCN1C(=O)Cc1ccc(/C=N/NC(=O)c2ccc(O)c(C#N)c2)c2ccccc12 (centres undefined) | 0.0116 | 65 | 
32 | O=C(N/N=C/c1ccc(CC(=O)N2CCN(c3ccc(F)cc3)CC2)c2ccccc12)c1ccc(O)c(Cl)c1 | 0.0123 | 160 | 
33 | O=C(N/N=C/c1ccc(C(=O)NCCc2ccc(Cl)cc2)c2ccccc12)c1ccc(O)c(Cl)c1 | 0.0059 | 32 | 
34 | O=C(N/N=C/c1ccc(OCCNCc2ccccc2OC(F)(F)F)c2ccccc12)c1ccc(O)c(Cl)c1 | 0.0543 | 233 | 
35 | COc1cc(NC(=O)Cc2cccc(C(F)(F)F)c2)ccc1/C=N/NC(=O)c1ccc(O)c(C#N)c1 | 0.0478 | 51 | 
36 | O=C(N/N=C/c1cccc2c(OCc3ccc(OC(F)(F)F)cc3)cccc12)c1ccc(O)c(Cl)c1 | 0.0129 |  | 
37 | CN(C)CCN(C)C(=O)Cc1ccc(/C=N/NC(=O)c2ccc(O)c(Cl)c2)c2ccccc12 | 0.441 |  | 
38 | N#Cc1cc(C(=O)N/N=C/c2cccc3c2ccn3Cc2ccc(C(F)(F)F)cc2)ccc1O | 0.0223 | 59 | 
39 | N#Cc1cc(C(=O)N/N=C/c2ccc(CO)c3ccccc23)ccc1O | 0.0298 | 37 | 
40 | CN(C)c1ccc(C(=O)n2cc(/C=N/NC(=O)c3ccc(O)c(C#N)c3)c3ccccc32)cc1 | 0.0191 | 606 | 
41 | COc1cc(OCCNCc2ccc(C(F)(F)F)cc2)ccc1/C=N/NC(=O)c1ccc(O)c(Cl)c1 | 0.133 |  | 
42 | Cc1cc(C)c(C)c(Cn2ccc3c(/C=N/NC(=O)c4ccc(O)c(Cl)c4)cccc32)c1C | 0.0053 | 105 | 
43 | O=C(N/N=C/c1cccc2c1ccn2Cc1ccc(C(F)(F)F)cc1)c1ccc(O)c(Cl)c1 | 0.0338 | 116 | 
44 | O=C(N/N=C/c1ccc(OCC(=O)N2CCc3ccccc3C2)c2ccccc12)c1ccc(O)c(Cl)c1 | 0.0138 | 254 | 
45 | O=C(N/N=C/c1ccc2c(ccn2Cc2ccc(OC(F)(F)F)cc2)c1)c1ccc(O)c(Cl)c1 | 0.286 |  | 
46 | O=C(N/N=C/c1ccc(CC(=O)N2CCN(Cc3ccc(Cl)cc3)CC2)c2ccccc12)c1ccc(O)c(Cl)c1 | 0.0046 | 101 | 
47 | O=C(N/N=C/c1cccc2c1ccn2Cc1ccc(OC(F)(F)F)cc1)c1ccc(O)c(Cl)c1 | 0.0229 |  | 
48 | COc1cc(NC(=O)CCc2ccc(C(F)(F)F)cc2)ccc1/C=N/NC(=O)c1ccc(O)c(Cl)c1 | 0.0335 |  | 

Row | Structure (SMILES) | IC50 (Glucagon receptor) [µM] | Metabolism [1] [pmol/min/mg] | Metabolism (pM min-1 mg-1) (Rattus norvegicus)
49 | O=C(N/N=C/c1ccc(N(C(=O)C2CCCC2)C(=O)C2CCCC2)c2ccccc12)c1ccc(O)c(Cl)c1 | 0.0034 |  | 
50 | Cc1cc(C)c(Cn2ccc3c(/C=N/NC(=O)c4ccc(O)c(Cl)c4)cccc32)c(C)c1 | 0.0058 |  | 
51 | N#Cc1cc(C(=O)N/N=C/c2ccc(N(C(=O)C3CCCC3)C(=O)C3CCCC3)c3ccccc23)ccc1O | 0.0028 | 250 | 
52 | COc1ccc2oc(C(=O)Nc3ccc(/C=N/NC(=O)c4ccc(O)c(Cl)c4)c(OC)c3)cc2c1 | 0.0906 | 31 | 
53 | O=C(N/N=C/c1ccc(OCC(=O)N2CCC(O)(c3ccc(Br)cc3)CC2)c2ccccc12)c1ccc(O)c(Cl)c1 | 0.0114 |  | 
54 | CC(C)S(=O)(=O)Cc1ccc(/C=N/NC(=O)c2ccc(O)c(C#N)c2)c2ccccc12 | 0.163 | 31 | 
55 | O=C(N/N=C/c1ccc(NC(=O)C2CCCC2)c2ccccc12)c1ccc(O)c(Cl)c1 | 0.0388 | 134 | 
56 | O=C(N/N=C/c1cn(Cc2ccccc2)c2ccccc12)c1ccc(O)c(Cl)c1 | 0.615 |  | 
57 | O=C(N/N=C/c1ccc(CN2CCN(Cc3ccc(Cl)cc3)CC2)c2ccccc12)c1ccc(O)c(Cl)c1 | 0.0967 | 51 | 
58 | COc1cc(NC(=O)CCc2ccc(C(F)(F)F)cc2)ccc1/C=N/NC(=O)c1ccc(O)c(C#N)c1 | 0.0157 |  | 
59 | CC(C)(C)C(=O)Nc1ccc(/C=N/NC(=O)c2ccc(O)c(Cl)c2)c2ccccc12 | 0.033 | 45 | 
60 | O=C(N/N=C/c1ccc(CO)c2ccccc12)c1ccc(O)c(Cl)c1Cl | 0.0538 |  | 103
61 | CCN(CC)C(=O)COc1ccc(/C=N/NC(=O)c2ccc(O)c(Cl)c2)c2ccccc12 | 0.0497 | 302 | 
62 | O=C(N/N=C/c1ccc(OCCNCCc2ccc(Br)cc2)c2ccccc12)c1ccc(O)c(Cl)c1 | 0.0197 | 250 | 
63 | CCC1CCCCN1C(=O)Cc1ccc(/C=N/NC(=O)c2ccc(O)c(Cl)c2)c2ccccc12 (centres undefined) | 0.0074 | 279 | 
64 | COCc1ccc(/C=N/NC(=O)c2ccc(O)c(Cl)c2)c2ccccc12 | 0.0755 |  | 
65 | O=C(N/N=C/c1ccc(OCCNCc2ccc(OC(F)(F)F)cc2)c2ccccc12)c1ccc(O)c(Cl)c1 | 0.0277 | 167 | 
66 | N#Cc1cc(C(=O)N/N=C/c2cn(C(=O)CC3CCCC3)c3ccccc23)ccc1O | 0.0064 | 136 | 
67 | O=C(N/N=C/c1ccc(CC(=O)N2CCN(c3ccccc3F)CC2)c2ccccc12)c1ccc(O)c(Cl)c1 | 0.0079 | 178 | 
68 | COc1cc(/C=N/NC(=O)c2ccc(O)c(Cl)c2)cc(Cl)c1OCCN1CCc2ccccc2C1 | 0.485 |  | 
69 | CN1CCN(C(=O)Cc2ccc(/C=N/NC(=O)c3ccc(O)c(Cl)c3)c3ccccc23)CC1 | 0.268 | 283 | 
70 | COc1cc(/C=N/NC(=O)c2ccc(O)c(Cl)c2)ccc1NC(=O)Cc1csc2ccccc12 | 0.0632 | 74 | 
71 | O=C(N/N=C/c1ccc(O)c2ccccc12)c1ccc(O)c(Cl)c1 | 0.203 |  | 
72 | CC(C)S(=O)(=O)c1ccc(/C=N/NC(=O)c2ccc(O)c(Cl)c2)c2ccccc12 | 0.357 | 110 | 
